Laboratory results from ChEMBL document CHEMBL3120138, “Glucocorticoid receptor modulators informed by crystallography lead to a new rationale for receptor selectivity, function, and implications for structure-based design” (J Med Chem, 2014).
Calls of active or inactive are those of the source. No cut-off for these calls is given here.

What was measured:
Progesterone receptor = target: T1, Progesterone receptor (Homo sapiens, UniProt P06401); assay: Displacement of [3H]-methyltrienolone from human progesterone receptor expressed in HEK293 cells; type: cell-based
T1 sequence (P06401 whole entry): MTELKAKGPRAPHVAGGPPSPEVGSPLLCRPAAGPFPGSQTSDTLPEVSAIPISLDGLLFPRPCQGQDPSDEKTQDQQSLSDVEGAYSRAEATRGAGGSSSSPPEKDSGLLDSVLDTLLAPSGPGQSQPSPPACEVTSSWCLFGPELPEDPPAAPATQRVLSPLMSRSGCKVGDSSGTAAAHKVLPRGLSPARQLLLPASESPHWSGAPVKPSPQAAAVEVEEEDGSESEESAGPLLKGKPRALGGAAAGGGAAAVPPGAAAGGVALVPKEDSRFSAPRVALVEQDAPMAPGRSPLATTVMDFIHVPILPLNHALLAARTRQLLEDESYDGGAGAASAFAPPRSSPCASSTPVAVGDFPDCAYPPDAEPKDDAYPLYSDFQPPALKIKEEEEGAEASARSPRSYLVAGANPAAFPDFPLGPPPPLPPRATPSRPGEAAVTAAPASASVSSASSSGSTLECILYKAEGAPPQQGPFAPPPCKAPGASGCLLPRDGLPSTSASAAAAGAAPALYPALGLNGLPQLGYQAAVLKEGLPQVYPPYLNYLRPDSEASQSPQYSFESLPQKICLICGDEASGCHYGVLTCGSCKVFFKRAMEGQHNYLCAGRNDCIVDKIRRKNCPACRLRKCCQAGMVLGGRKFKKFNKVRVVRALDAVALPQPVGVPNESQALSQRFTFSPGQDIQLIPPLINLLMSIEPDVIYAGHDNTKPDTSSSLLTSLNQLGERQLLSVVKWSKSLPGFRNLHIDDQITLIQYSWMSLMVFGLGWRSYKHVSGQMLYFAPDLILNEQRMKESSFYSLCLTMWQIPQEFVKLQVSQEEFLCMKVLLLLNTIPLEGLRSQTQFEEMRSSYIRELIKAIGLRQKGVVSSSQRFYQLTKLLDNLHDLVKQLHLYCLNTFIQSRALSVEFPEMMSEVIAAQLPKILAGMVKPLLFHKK
Summary of the method: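 Competition binding used lysates of HEK293 cells overexpressing the human receptor. The tracer was ³H-aldosterone for MR and ³H-methyltrienolone for PR. Competitor was tested from 0.01 nM to 10 μM. IC50 was converted to Ki by Cheng–Prusoff. Values are means of at least three experiments, each run in triplicate.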

Rattus norvegicus [1] = assay: Antiinflammatory activity in po dosed Sprague-Dawley rat assessed as inhibition of carrageenan-induced paw edema incubated for 2 hrs prior to carrageenan challenge measured after 5 hrs […]; type: functional
Rattus norvegicus [2] = assay: Antiinflammatory activity in Lewis rat collagen-induced arthritis model assessed as reduction of pannus at 30 mg/kg, po administered for 15 days; type: functional, organism-based; set-up: dose 30 mg/kg
Summary of the method: (§1)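 Female Lewis rats received collagen injected at the tail base, and disease developed over 14 d. Responding rats (groups of n = 10) were then dosed orally once daily for the next 15 d. Ankle/paw diameter was measured throughout the live phase and summarised as AUC. Hindpaw histology was scored blind from 0 (normal) to 5 (vehicle-level). Statistics used Student's t test vs vehicle, p < 0.01.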

[3] = Clearance in Sprague-Dawley rat at 3 mg/kg, iv; type: ADME, organism-based; set-up: dose 3 mg/kg, route intravenous; details: in vivo
Summary of the method: (§2)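 Cannulated male Sprague-Dawley rats, fasted overnight, given a single 3 mpk dose at t = 0. The iv vehicle was 20% microemulsion/80% DI water and the po vehicle CMC/tween in DI water. Plasma was analysed for parent compound by LC/MS-MS, and exposure, half-life, Vd, clearance and bioavailability were calculated.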

Rattus norvegicus [4] = assay: Antiinflammatory activity in Lewis rat collagen-induced arthritis model assessed as reduction of bone resorption at 30 mg/kg, po administered for 15 days; type: functional, organism-based; set-up: dose 30 mg/kg; summary of the method: as §1
[5] = AUC in Sprague-Dawley rat at 3 mg/kg, iv; type: ADME, organism-based; set-up: dose 3 mg/kg, route intravenous; details: plasma; summary of the method: as §2
[6] = Half life in Lewis rat collagen-induced arthritis model at 3 to 30 mg/kg, po after 15 days; type: ADME, organism-based; set-up: dose 3-30 mg/kg, route oral; details: in vivo
[7] = Volume of distribution in Sprague-Dawley rat at 3 mg/kg, iv; type: ADME, organism-based; set-up: dose 3 mg/kg, route intravenous; details: in vivo; summary of the method: as §2
[8] = Antiinflammatory activity in PMA-differentiated human U937 cells assessed as inhibition of LPS-induced TNFalpha production incubated for 60 mins prior to LPS challenge measured after 24 hrs; type: functional, cell-based; details: U-937
Summary of the method: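 U-937 cells (100 000/well) were differentiated with 20 nM PMA overnight at 37 °C, then refed with PMA-free medium. Cells were pretreated with compound for 60 min, then stimulated with LPS (stock 400 ng/mL) for 24 h at 37 °C. Secreted TNFα was measured by EIA/RIA. Ten-point half-log dilutions were used, each concentration in triplicate.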

Rattus norvegicus [9] = assay: Antiinflammatory activity in po dosed Lewis rat collagen-induced arthritis model assessed as reduction in ankle diameter administered for 15 days measured during compound dosing; type: functional, organism-based; summary of the method: as §1
Rattus norvegicus [10] = assay: Antiinflammatory activity in Lewis rat collagen-induced arthritis model assessed as reduction of cartilage damage at 30 mg/kg, po administered for 15 days; type: functional, organism-based; set-up: dose 30 mg/kg; summary of the method: as §1
[11] = AUC in Sprague-Dawley rat at 3 mg/kg, po; type: ADME, organism-based; set-up: dose 3 mg/kg, route oral; details: plasma; summary of the method: as §2
[12] = Half life in Sprague-Dawley rat at 3 mg/kg, iv; type: ADME, organism-based; set-up: dose 3 mg/kg, route intravenous; details: in vivo; summary of the method: as §2
Rattus norvegicus [13] = assay: Antiinflammatory activity in Lewis rat collagen-induced arthritis model assessed as reduction of joint inflammation at 30 mg/kg, po administered for 15 days; type: functional, organism-based; set-up: dose 30 mg/kg; summary of the method: as §1
Rattus norvegicus [14] = assay: Antiinflammatory activity in po dosed Sprague-Dawley rat assessed as inhibition of carrageenan-induced IL-1beta secretion incubated for 2 hrs prior to carrageenan challenge measured after 5 hrs by ELISA; type: functional
Summary of the method: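 Male Sprague-Dawley rats (n = 5/group) were dosed at t = 0, and carrageenan was injected into the rear footpad at 2 h. At 5 h the animals were euthanised and the hindpaws weighed to measure edema. Paw exudate was assayed for IL-1β by ELISA.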

[15] = Tmax in Lewis rat collagen-induced arthritis model at 3 to 30 mg/kg, po after 15 days; type: ADME, organism-based; set-up: dose 3-30 mg/kg, route oral; details: in vivo

CC/C(=C1/c2ccccc2COc2ccccc21)c1cccc(NS(C)(=O)=O)c1
Ki (Progesterone receptor): 0.0155 µM

C/C(=C1/c2ccccc2COc2ccccc21)c1cccc(NS(C)(=O)=O)c1
Ki (Progesterone receptor): 0.00617 µM

CC/C(=C1\c2ccccc2OCc2cccc(OC)c21)c1cccc(NS(C)(=O)=O)c1
ED50 (Rattus norvegicus [1]): 2.8 mg/kg
Activity (Rattus norvegicus [2]): Active
clearance [3]: 56 mL/min/kg
Activity (Rattus norvegicus [4]): Active
AUC [5]: 1490 ng·h/mL
half-life [6]: 1.4 h
Vd [7]: 7 L/kg
IC50 [8]: 0.0191 µM
Activity (Rattus norvegicus [9]): Dose-dependent effect
Activity (Rattus norvegicus [10]): Active
AUC [11]: 1300 ng·h/mL
half-life [12]: 1.4 h
Activity (Rattus norvegicus [13]): Active
ED50 (Rattus norvegicus [14]): 1.7 mg/kg
Ki (Progesterone receptor): 0.0268 µM
Tmax [15]: 1 h

CS(=O)(=O)Nc1cccc(C=C2c3ccccc3CCc3ccccc32)c1
Ki (Progesterone receptor): 0.099 µM
